Source: ChEMBL document CHEMBL4689842, “EUbOPEN Chemogenomics Library wave 1” (2021)

System: HEK-293T
Test: Multiplex assay against HEK293T;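 as to Population Tubulin-Different-Phenotype (%): share of the cells with healthy nuclei that show this phenotype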
Type: toxicity, cell-based
Settings: human
In short: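 Cells stained live at seeding with Hoechst33342, BioTracker Green Microtubule Cytoskeleton Dye, MitoTracker Red and Annexin V Alexa Fluor 680 were imaged on a CQ1 microscope at 37°C and 5% CO2 after compound addition. Their classification by CellPathfinder machine-learning gating ran from Hoechst high-intensity objects versus normal cells, to healthy, pyknosed or fragmented nuclei among normal cells, to mitotic or apoptotic among pyknosed cells. Tubulin, mitochondrial-mass and membrane-permeability phenotypes are per cents of healthy-nucleus cells.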

[1] = 12 h, 1 µM, compound concentration 1 uM, replicate 1
[2] = 12 h, 1 µM, compound concentration 1 uM, replicate 2
[3] = 12 h, 10 µM, compound concentration 10 uM, replicate 1
[4] = 12 h, 10 µM, compound concentration 10 uM, replicate 2
[5] = 24 h, 1 µM, compound concentration 1 uM, replicate 1
[6] = 24 h, 1 µM, compound concentration 1 uM, replicate 2
[7] = 24 h, 10 µM, compound concentration 10 uM, replicate 1
[8] = 24 h, 10 µM, compound concentration 10 uM, replicate 2

C=CC(=O)Nc1ccc2[nH]c(=O)n(C3CCN(Cc4ccc(-c5nc6cc[nH]c(=O)c6cc5-c5ccccc5)cc4)CC3)c2c1 [Borussertib]
Population Apoptotic (%) [1]: 18%
Population Fragmented Nuclei (%) [1]: 16%
Population Healthy Nuclei (%) [1]: 66%
Population Hoechst High Intensity Objects (%) [1]: 13%
Population Membrane Permeable-Phenotype (%) [1]: 5%
Population Mitochondria Different-Phenotype (%) [1]: 5%
Population Mitotic Cells (%) [1]: 81%
Population Normal (%) [1]: 86%
Population Pyknosed Nuclei (%) [1]: 17%
Population Tubulin-Different-Phenotype (%) [1]: 5%
Total Cell Count [1]: 656
Population Apoptotic (%) [2]: 14%
Population Fragmented Nuclei (%) [2]: 7%
Population Healthy Nuclei (%) [2]: 86%
Population Hoechst High Intensity Objects (%) [2]: 3%
Population Membrane Permeable-Phenotype (%) [2]: 3%
Population Mitochondria Different-Phenotype (%) [2]: 12%
Population Mitotic Cells (%) [2]: 85%
Population Normal (%) [2]: 96%
Population Pyknosed Nuclei (%) [2]: 5%
Population Tubulin-Different-Phenotype (%) [2]: 12%
Total Cell Count [2]: 1375
Population Apoptotic (%) [3]: 24%
Population Fragmented Nuclei (%) [3]: 17%
Population Healthy Nuclei (%) [3]: 48%
Population Hoechst High Intensity Objects (%) [3]: 13%
Population Membrane Permeable-Phenotype (%) [3]: 9%
Population Mitochondria Different-Phenotype (%) [3]: 25%
Population Mitotic Cells (%) [3]: 75%
Population Normal (%) [3]: 86%
Population Pyknosed Nuclei (%) [3]: 33%
Population Tubulin-Different-Phenotype (%) [3]: 44%
Total Cell Count [3]: 585
Population Apoptotic (%) [4]: 17%
Population Fragmented Nuclei (%) [4]: 4%
Population Healthy Nuclei (%) [4]: 84%
Population Hoechst High Intensity Objects (%) [4]: 4%
Population Membrane Permeable-Phenotype (%) [4]: 12%
Population Mitochondria Different-Phenotype (%) [4]: 43%
Population Mitotic Cells (%) [4]: 82%
Population Normal (%) [4]: 95%
Population Pyknosed Nuclei (%) [4]: 11%
Population Tubulin-Different-Phenotype (%) [4]: 82%
Total Cell Count [4]: 1080
Population Apoptotic (%) [5]: 15%
Population Fragmented Nuclei (%) [5]: 14%
Population Healthy Nuclei (%) [5]: 75%
Population Hoechst High Intensity Objects (%) [5]: 11%
Population Membrane Permeable-Phenotype (%) [5]: 8%
Population Mitochondria Different-Phenotype (%) [5]: 3%
Population Mitotic Cells (%) [5]: 84%
Population Normal (%) [5]: 88%
Population Pyknosed Nuclei (%) [5]: 9%
Population Tubulin-Different-Phenotype (%) [5]: 10%
Total Cell Count [5]: 716
Population Apoptotic (%) [6]: 11%
Population Fragmented Nuclei (%) [6]: 19%
Population Healthy Nuclei (%) [6]: 77%
Population Hoechst High Intensity Objects (%) [6]: 4%
Population Membrane Permeable-Phenotype (%) [6]: 9%
Population Mitochondria Different-Phenotype (%) [6]: 4%
Population Mitotic Cells (%) [6]: 88%
Population Normal (%) [6]: 95%
Population Pyknosed Nuclei (%) [6]: 3%
Population Tubulin-Different-Phenotype (%) [6]: 19%
Total Cell Count [6]: 2108
Population Apoptotic (%) [7]: 34%
Population Fragmented Nuclei (%) [7]: 15%
Population Healthy Nuclei (%) [7]: 60%
Population Hoechst High Intensity Objects (%) [7]: 16%
Population Membrane Permeable-Phenotype (%) [7]: 8%
Population Mitochondria Different-Phenotype (%) [7]: 33%
Population Mitotic Cells (%) [7]: 65%
Population Normal (%) [7]: 83%
Population Pyknosed Nuclei (%) [7]: 23%
Population Tubulin-Different-Phenotype (%) [7]: 68%
Total Cell Count [7]: 518
Population Apoptotic (%) [8]: 16%
Population Fragmented Nuclei (%) [8]: 8%
Population Healthy Nuclei (%) [8]: 83%
Population Hoechst High Intensity Objects (%) [8]: 9%
Population Membrane Permeable-Phenotype (%) [8]: 9%
Population Mitochondria Different-Phenotype (%) [8]: 43%
Population Mitotic Cells (%) [8]: 83%
Population Normal (%) [8]: 90%
Population Pyknosed Nuclei (%) [8]: 8%
Population Tubulin-Different-Phenotype (%) [8]: 90%
Total Cell Count [8]: 1115
